Experimental data pooled from the literature.
Each line is one published result; the experiments were not run side by side.
Cell line: MRC5
Read-out: cell growth or viability

For `COc1cccc(C(=O)O[C@@H]2CN3Cc4c(cc5c(c4OC)OCO5)[C@@]24C=C[C@H](OC)C[C@@H]34)c1`, the IC50 was over 10 µM (WST-1).
For `Oc1ccccc1-c1n[nH]c(-c2ccccc2O)n1`, the IC50 was over 100 µM (MTT; 72 h).
`COc1ccc(C(=O)O[C@@H]2CN3Cc4c(cc5c(c4OC)OCO5)[C@@]24C=C[C@H](OC)C[C@@H]34)cc1` gave an IC50 of over 10 µM (WST-1).
`COc1cc2ccc(=O)oc2cc1OC` has an IC50 of over 100 µM (MTT; 72 h).
`O=C(/C=C/C=C/c1ccc2c(c1)OCO2)N1CCCCC1` gave an IC50 of 136 µM (SRB).
`COc1c2c(cc3c1OCO3)[C@]13C=C[C@H](OC)C[C@H]1N(C2)C[C@H]3OC(=O)c1cccc(C)c1` has an IC50 of over 10 µM (WST-1).
With `CC(=O)O[C@H]1C(=O)[C@@]2(C)[C@H]([C@H](OC(=O)c3ccccc3)[C@]3(O)C[C@H](OC(=O)[C@H](O)[C@@H](NC(=O)c4ccccc4)c4ccccc4)C(C)=C1C3(C)C)[C@]1(OC(C)=O)CO[C@@H]1C[C@@H]2O` the IC50 was 0.0141 µM (SRB).
`O=C([O-])c1ccc(-n2nc(-c3ccccc3O)nc2-c2ccccc2[O-])cc1.O=C([O-])c1ccc(-n2nc(-c3ccccc3O)nc2-c2ccccc2[O-])cc1.[Ti+4]` gave an IC50 of 25 µM (MTT; 72 h).
The IC50 of `CCCCC/C=C/C(=O)CCc1ccc(O)c(OC)c1` is reported as 18.5 µM (SRB).
With `CC(C)=CCC/C(C)=C/COc1ccc2ccc(=O)oc2c1` the IC50 was over 100 µM (MTT; 72 h).
